Laboratory results: publication PMC3529145 (Bioconjugate chemistry, 2012)
No end group written: not given here.

Tests used:
Assay type in all cases: in vivo, mouse
LNCaP tumors = assay: Postmortem biodistribution, LNCaP tumor uptake and tumor-to-tissue ratios; conditions: for LNCaP Tumor/kidney ratio: biodistribution
PC-3 tumor = assay: Small-animal PET imaging, PC-3 tumor xenograft; conditions: PET ROI analysis, i.v. tail vein, dual tumor bearing mice n = 4
Procedure, shortened: (§1)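 Male athymic nude mice carried LNCaP (right shoulder, implanted 14 days earlier) and PC-3 (left shoulder) xenografts, each 100–200 mm3 (n = 4). Dosing was by tail vein: 160–170 μCi of labelled peptide in 200 μL 3% EtOH/saline, or 260 μCi of control peptide in 200 μL PBS. Static 15-min microPET scans were taken at 2 and 4 h under isoflurane. Decay-corrected ROI values were expressed as %ID/g by phantom calibration.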

LNCaP tumor = assay: Small-animal PET imaging, LNCaP tumor xenograft; conditions: for radioactivity accumulation in LNCaP tumor (PET): PET ROI analysis, i.v. tail vein, dual tumor bearing mice n = 4
Procedure, shortened: as §1

Substance	LNCaP Tumor/kidney ratio (LNCaP tumors; 2 h p.i.)	LNCaP Tumor/kidney ratio (LNCaP tumors; 4 h p.i.)	LNCaP Tumor/liver ratio (LNCaP tumors; mouse, in vivo)	radioactivity accumulation in PC-3 tumor (PET) (PC-3 tumor; 2 h p.i.) [%ID/g]	radioactivity accumulation in PC-3 tumor (PET) (PC-3 tumor; 4 h p.i.) [%ID/g]	radioactivity accumulation in LNCaP tumor (PET) (LNCaP tumor; 2 h p.i.) [%ID/g]	radioactivity accumulation in LNCaP tumor (PET) (LNCaP tumor; 4 h p.i.) [%ID/g]	LNCaP Tumor/blood ratio (LNCaP tumors; mouse, in vivo)	LNCaP Tumor/muscle ratio (LNCaP tumors; mouse, in vivo)	tumor accumulation observed by PET (in words) (LNCaP tumor; PET images of mice bearing LNCaP and PC-3 tumors, negative control)
ACEQNPIYWARYADWLFTTPLLLLDLALLVDADEGTG-CO2H [[^18F]-4a]	0.3	0.3	0.2	4.2 ± 0.4	5.4 ± 0.5	8.3 ± 1.5	8.5 ± 1.3	–	–	–
ACEQNPIYWARYAKWLFTTPLLLLKLALLVDADEGTG-OH [[^18F]-5]	0.4	–	0.2	–	–	–	–	0.1	0.4	lack of any tumor accumulation
